# In ChEMBL document CHEMBL4513216, “Probing the Open Global Health Chemical Diversity Library for Multistage-Active Starting Points for Next-Generation Antimalarials” (ACS Infect Dis, 2020):
# Assay: Toxicity liver stage against HepG2, at 10uM
# Type: cell-based
# Parameters: test concentration 10 uM, cell line HepG2-A16-CD81EGFP
# Conditions: human, HepG2-A16-CD81EGFP cells; read-out: INHIBITION
# In short: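 Uninfected HepG2-A16-CD81EGFP cells, 3 × 10^3 per well, 1536-well, plated on prespotted compound at 10 μM final, parasite-free screening media added to match infected plates; puromycin 10 μM positive, DMSO 0.5% negative; run in parallel with 48 h PbLuc assay at 37 °C, 5% CO2; viability by CellTiter-Glo luminescence, normalized to controls.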
row,SMILES,cytotoxicity at 10 µM [%]
1,CCN(CC)S(=O)(=O)c1ccc(C(=O)NC(C)(C)C)cc1,-6.79
2,O=C(NC[C@H]1CCCC[C@H]1O)c1cccc2[nH]c(-c3cccs3)nc12,-6.95
3,COc1ccc2c(ccn2CCC(=O)NCCC(=O)O)c1,6.81
4,Cn1cnnc1S(=O)(=O)C1CCN(C(=O)c2ccco2)CC1,-2.28
5,Cc1cccc(CN2CCC23CCCNC3)n1 (stereo not given),2.55
6,CCN1CCC2(COCc3c(C)nc(N4CCOCC4)nc32)C1 (stereo not given),-141
7,Cn1cc(CN2CC[C@H]3C[C@H](c4nc(C5CC5)cs4)O[C@@H]3C2)cn1,-6.78
8,COCCN1C[C@H]2[C@@H](C1)N(Cc1ccc(C)o1)CC[C@H]2OC,-8.34
9,CCn1nccc1CN(C)c1[nH]cnc2nc(C)nc1-2,-7.97
10,Cc1c(S(=O)(=O)N(CCc2ccccc2)Cc2ccn(C)n2)cnn1C,3.82
11,Cc1ccc(-c2ccccc2CC2(C(=O)NC(C)C)CCCNC2)cc1 (stereo not given),2.73
12,COCCC(=O)NCc1ccc(-c2ncncc2C(=O)N(C)C)cc1,4.45
13,CN(C)Cc1cnc(C2CCN(C(=O)c3cccc(F)c3)C2)[nH]1 (stereo not given),2.54
14,Cc1nonc1C(=O)N1CCCC(c2ncncc2-c2ccncc2)C1 (stereo not given),1.41
15,CCN(CC1CCOC1)C(=O)NCc1nnc2n1CCC2 (stereo not given),13.6
16,CC(CN1CCOC1=O)NC(=O)c1cccc(C#N)c1 (stereo not given),-8.37
17,CCCOc1ccc2c(c1)OCC(CNC1CCc3ncnn3C1)=C2 (stereo not given),-6.63
18,COc1c(CNCC(=O)N2CCN(C)CC2)c(C(C)C)nn1C,7.45
19,COCCN(CCOC)C(=O)c1cnn(C)c1-n1c(C)ccc1C,-144
20,COc1ccc(N2CCC(NC(=O)c3ccc(C#N)cc3)CC2)cc1,-14.7
21,CCOCCNC(=O)CCC1CCCO1 (stereo not given),-122
22,CCc1nc(CSc2nnc(N)n2C2CC2)no1,6.12

row,SMILES,cytotoxicity at 10 µM [%]
1,Cc1noc(C(C)Nc2ccc3c(c2)CCC3)n1 (stereo not given),1.84
2,CC(C)C(NC(=O)Nc1cnn(CC(N)=O)c1)c1ccc(Cl)cc1 (stereo not given),7.51
3,CCc1nc2n(n1)CC(NCc1cc3ccccc3o1)CC2 (stereo not given),3.77
4,CC(C(=O)Nc1ccccc1Sc1ccccc1)S(C)(=O)=O (stereo not given),-1.7
5,CC(=O)NC1CCCN(Cc2ccc(OCc3ccccn3)cc2)C1 (stereo not given),1.41
6,CN(C)CCCNc1ncnc2cccc(F)c12,9.66
7,O=C(NC1(c2nnn(CC3CC3)n2)CCCC1)c1ccccc1,6.48
8,CCCOC(=O)C(C)Sc1nnnn1C1CCOCC1 (stereo not given),18.1
9,COc1ccc(C)cc1C(=O)NC1(C#N)CCOCC1,1.98
10,CCC(CNC1CCN(C(C)=O)CC1)Oc1ccccc1Cl (stereo not given),-13.4
11,CN(Cc1cccs1)C(=O)CNC1CCc2ncnn2C1 (stereo not given),3.03
12,CC1CCN(S(=O)(=O)c2cccnc2)c2ccccc2S1 (stereo not given),5
13,Cn1c2ncccc2c(=O)n1CC(=O)Nc1ccc(F)c(F)c1,16.5
14,O=C(O)c1ccc(F)c(S(=O)(=O)Nc2ccc(-n3cccn3)c(Cl)c2)c1,2.24
15,CC(C)c1noc(CN(Cc2cccs2)C2CC2)n1,-9.15
16,O=C(COc1cccc2c1CCC2=O)NCCOc1ccccc1,10.5
17,CC(C)C(=O)N1CCN(Cc2csc(-c3ncccn3)n2)CC1,-5.1
18,CS(=O)(=O)N1CC[C@H]2OCC[C@@]2(C(=O)NCC2CC2)C1,-98.2
19,CC(=O)N1CC[C@H]2OCC[C@@]2(C(=O)NCc2cnc(C)cn2)C1,-106
20,CC(C)CC(=O)N1CC[C@@H]2CN(Cc3cccnc3)S(=O)(=O)[C@@H]2CC1,-103
21,O=C(CC1CC1)N1CCC2(COCc3cnc(-c4cccnc4)nc32)C1 (stereo not given),-106
22,Cn1ccc(-c2cc(C(=O)N3CCC(O)CC3)c3ccccn23)n1,-98.3

row,SMILES,cytotoxicity at 10 µM [%]
1,c1cc(CN2CCCn3nnc(COCC4CC4)c3C2)ccn1,-113
2,Cc1ccccc1CSc1nc(N)cc(N2CCC(CC(N)=O)CC2)n1,-10.4
3,O=c1cc(CN2CC[C@@]3(O)CCCC[C@H]3C2)c2cccc3c2n1CCC3,-0.948
4,Cc1cc(C)n(CCCN(C)C(=O)[C@H]2CCCO2)n1,-13.2
5,COCC[C@]1(O)CCN(c2ncc(Cl)cc2F)C[C@H]1C,12.8
6,c1ccc(C2CCCCN2Cc2nc(-c3cnccn3)no2)nc1 (stereo not given),-8.04
7,OCCc1cn(CC2CCCN(Cc3nccs3)C2)nn1 (stereo not given),-6.51
8,O=C(CCC1CC1)N1CCC(n2cc(C3(O)CCCC3)nn2)CC1,9.4
9,O=C1CN(C(=O)CC2c3ccccc3CCc3ccccc32)CCN1,9.98
10,Cc1ccc(-c2ncc(C(=O)N3CCC[C@H](N)C3)c(O)n2)cc1,-7.14
11,Cn1cc2ncn(CCC3CCN(Cc4ccccc4)C3)c(=O)c2n1 (stereo not given),1.28
12,Cc1cc(C)nc(NCCSc2cnn[nH]2)n1,3.22
13,Cc1ccsc1-c1nccn1CCN(C)S(C)(=O)=O,-7.36
14,CS(=O)(=O)CC1CCCN(C(=O)Cn2cccc(C(F)(F)F)c2=O)C1 (stereo not given),4.1
15,COCCN1CCCC2(CCN(c3nc(C)nc4ccsc34)C2)C1=O (stereo not given),10.7
16,CN1CCCN(Cc2nc(Cc3ccccc3)n[nH]2)CC1,-7.47
17,Cc1cnc(N)nc1N1CCN(CCCO)CC1,0.761
18,CN(C)c1nc2c(c(N3CCC4(CCCNC4=O)C3)n1)CCCC2 (stereo not given),-5.81
19,CC(C)[C@H]1CN(Cc2ccccn2)C[C@@H]1NC(=O)CC1CCC1,-2.57
20,O=C(c1ccoc1)N1CCCN(CC2CCOc3ccccc3C2)CC1 (stereo not given),0.0531
21,OC1(CN(Cc2cccnc2)C2CCCCC2)CNCCOC1 (stereo not given),-21
22,COc1nccc(N2CC[C@@H](N3CCCCCC3)[C@H](O)C2)c1C#N,-152

row,SMILES,cytotoxicity at 10 µM [%]
1,c1ccc(CN2CCC(NCCSc3ncn[nH]3)C2)cc1 (stereo not given),-2.76
2,Cc1cccnc1CN1CCOC(Cc2cccc3ccccc23)C1 (stereo not given),-2.43
3,CC(C)C1=NOC(c2nc(Cc3ccccc3)no2)C1 (stereo not given),-3.94
4,CC(=O)NCC1CCC2(CCN(c3nccc(C4CCCC4)n3)CC2)O1 (stereo not given),-4.43
5,CC(C)c1cc(C(=O)N2CCN(CC3CC3)[C@@H]3CS(=O)(=O)C[C@@H]32)on1,3.05
6,N#Cc1ccc(CN2CCN(C(=O)C3CCC3)[C@@H]3CS(=O)(=O)C[C@@H]32)cc1,-9.78
7,CCOCCn1nc(C)cc1C(=O)N1CCOCC(CO)C1 (stereo not given),-20
8,Cc1ccccc1CSc1nc(N)cc(N2CC[C@@H](O)C2)n1,0.28
9,CNc1cccc(C2CCCN(C(=O)c3ccncc3)C2)n1 (stereo not given),-4.02
10,Cc1cc(CN(C)C(=O)c2cccc(N3CCCS3(=O)=O)c2)no1,-10.2
11,CC(=O)c1cccc(S(=O)(=O)NCc2cccnc2N(C)C)c1,4.24
12,c1csc(-c2nc(CN3CCCCC3Cn3cncn3)cs2)c1 (stereo not given),-1.19
13,CC(NC(=O)NCCCc1n[nH]c(N)c1C#N)c1cccc(Cl)c1 (stereo not given),-4.14
14,CCc1sc(C(=O)N2CCC(Nc3ccc(C)nn3)CC2)cc1C,1.86
15,Cc1ccc(NC2CCN(C(=O)c3ccc(C(N)=O)s3)CC2)nn1,1.8
16,O=C(c1ccc2c(c1)OCCCO2)N1CCCC(n2ccnc2)C1 (stereo not given),0.893
17,CC(C)c1nc(C2CCCN(C(=O)c3cccc4c3OCO4)C2)no1 (stereo not given),-12
18,CC1CCCN(C(=O)C2CCN(c3snc4ccccc34)CC2)C1 (stereo not given),10.1
19,CC(=O)N1CCN(C(=O)NCc2ccc(Cl)s2)CC1,-15.4
20,CCc1nnc2n1CCN(CC(=O)Nc1sccc1C#N)C2,-7.67
21,CC(C)c1noc(CN2CCN(C(=O)c3ccccc3F)CC2)n1,-8.08
22,Cc1cnn(CCNCc2nc(-c3ccccc3Cl)no2)c1,-9.91

row,SMILES,cytotoxicity at 10 µM [%]
1,COc1cc(CNC(=O)NCc2c(C)cc(C)[nH]c2=O)ccc1C,-11.5
2,Cc1nc(CN2CCCC(NCCOc3ccccc3)C2)no1 (stereo not given),-7.98
3,CC(C)(C)c1cnc(CN2CCC(c3ccnn3CCO)CC2)o1,-3.15
4,Cn1cc(C(=O)NCC2CCN(C(=O)NCC(F)(F)F)CC2)cn1,-3.68
5,O=C(CCN1CCCC1C1CCCCC1)N1CCc2sccc2C1 (stereo not given),-11
6,COc1ccc(CNC(=O)Nc2cccnc2N2CCCC2)cc1O,-10.7
7,CCN1CCN(C2CCN(Cc3ncc(C(C)(C)C)o3)CC2)C1=O,2.05
8,Cc1cnn(C2CCCN(C(=O)c3ccn(C)c(=O)c3)C2)c1 (stereo not given),4.55
9,CCSCCC(=O)NS(=O)(=O)c1ccc2c(c1)OCCO2,0.35
10,Cn1cc([C@@H]2CN(S(=O)(=O)c3cccs3)C[C@H]2N)c2ccncc21,1.44
11,Cc1cccc(CN2CCC3(CCN(c4ncccn4)CC3)C2=O)c1,5.32
12,CN(C)C(=O)N1C[C@@H]2CCCO[C@@H]2[C@H](N(C)Cc2ccco2)C1,-7.82
13,CCCNC(c1ccc(F)cc1)c1cccnc1 (stereo not given),3.41
14,CCOCC1CN(Cc2cccc(C#N)c2)Cc2nccn2C1 (stereo not given),-8.22
15,CC(C)c1nn(C)c(Cl)c1CNCC(O)c1cccc(F)c1 (stereo not given),-1.83
16,Cc1ccc(CN2Cc3nnn(C)c3C(COCC(=O)N(C)C)C2)s1 (stereo not given),10.1
17,COc1ccc(CN2C[C@H](OCC3CCOCC3)[C@H]3COC[C@H]32)cc1,-9.78
18,COc1cc(N2C[C@@H]3COC[C@]3(COc3cccnc3)C2)ncn1,2.13
19,Cc1ccc(CN2CCn3c(C(=O)N(C)C)cnc3C2)s1,5.97
20,COCC(=O)N1CCC2(CC1)CCN(Cc1ccccn1)C2=O,1.62
21,COC(=O)c1ccc(CN(C(C)C)C(C)C)o1,2.21
22,CC(C)c1cc(C(=O)N2C[C@@H]3CC[C@H]2CN(Cc2ccccn2)C3)no1,2.46
